Columns and labels:
[1] = system: Trypanosoma brucei brucei; experiment: Antitrypanosomal activity against Trypanosoma brucei brucei BS427 after 48 hrs by resazurin dye based fluorescence assay; type: functional, organism-based
Summary of the method: (§1)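 IC50 values are the mean of two independent experiments. The T. b. brucei assay uses free parasites. The T. cruzi assay uses intracellular parasites in H9c2 host cells.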

[2] = Selectivity index, ratio of IC50 for human HEK293 cells incubated for 69 hrs by resazurin dye based fluorescence analysis to IC50 for antitrypanosomal activity against Trypanosoma brucei brucei BS427; type: toxicity; settings: read-out: Ratio IC50
Trypanosoma cruzi = experiment: Antitrypanosomal activity against Trypanosoma cruzi infected in rat H9C2 cells by DRAQ5 DNA dye based imaging analysis; type: functional, organism-based; summary of the method: as §1
[3] = Selectivity index, ratio of cytotoxicity against rat H9C2 cells to IC50 for antitrypanosomal activity against Trypanosoma cruzi infected in rat H9C2 cells; type: toxicity, cell-based; settings: read-out: Selectivity Index
[4] = Trypanosoma brucei, BS427, 48 h, read-out: IC50

IC50 [1, 4] | IC50 (Trypanosoma cruzi) | IC50 [1] | Compound | selectivity ratio at 69 h [2] | selectivity ratio [3]
1000 nM | – | – | CC(C)OC(=O)NCCn1ccc(-c2ccccc2)n1 | 82 | –
108 nM | 790 nM | – | O=C(NCCn1ccc(-c2ccccc2)n1)N1CC[C@@H](F)C1 | 732 | 63
86 nM | 250 nM | – | O=C(NCCn1ccc(-c2ccc(F)cc2)n1)N1CC[C@@H](F)C1 | 922 | 200
1200 nM | 1000 nM | – | O=C(NCCn1ccc(-c2ccc(Cl)cc2)n1)N1CCCCC1 | 35 | 50
4700 nM | 13000 nM | – | N#Cc1ccccc1-c1ccn(CCNC(=O)N2CCCCC2)n1 | 18 | 4
5300 nM | 10000 nM | – | Cc1ccc(-c2ccn(CCNC(=O)N3CCCCC3)n2)cc1 | 16 | 5
230 nM | 200 nM | – | CC(CNC(=O)N1CCCCC1)n1ccc(-c2ccccc2)n1 (centres undefined) | 358 | 251
6600 nM | 25000 nM | – | O=C(NCCn1ccc(-c2ccccc2)n1)N1CCOCC1 | 13 | 2
1200 nM | 4000 nM | – | COc1cccc(-c2ccn(CCNC(=O)N3CCCCC3)n2)c1 | 67 | 13

More lines, now with the values behind:

Compound | IC50 [1, 4] | IC50 (Trypanosoma cruzi) | IC50 [1] | selectivity ratio at 69 h [2] | selectivity ratio [3]
O=C(NCCn1ccc(-c2cccc(Cl)c2)n1)N1CCCCC1 | 130 nM | 130 nM | – | 327 | 398
O=C(NCCn1ccc(-c2ccccc2Cl)n1)N1CCCCC1 | 120 nM | 130 nM | – | 361 | 398
COc1ccc(-c2ccn(CCNC(=O)N3CCCCC3)n2)cc1 | 7100 nM | 25000 nM | – | 12 | 2
O=C(NCCn1ccc(-c2ccccc2)n1)c1ccccc1 | 610 nM | 50000 nM | – | 102 | 1
O=C(NCCn1ccc(-c2ccccc2)n1)N1CCCC1 | 650 nM | – | – | 128 | –
CC(Cn1ccc(-c2ccccc2)n1)NC(=O)N1CCCCC1 (centres undefined) | 640 nM | 1000 nM | – | 131 | 50
O=C(NCCn1ccc(-c2ccc(F)cc2F)n1)N1CCCCC1 | 45 nM | – | – | 1880 | –
N#Cc1ccc(-c2ccn(CCNC(=O)N3CCCCC3)n2)cc1 | – | 40000 nM | – | – | 1
O=S(=O)(NCCn1ccc(-c2ccccc2)n1)c1ccccc1 | – | 50000 nM | Not Active | – | 1
O=C(NCCn1ccc(-c2ccccc2)n1)C1CCCC1 | 1100 nM | 3200 nM | – | 39 | 16
Cc1ccccc1-c1ccn(CCNC(=O)N2CCCCC2)n1 | 350 nM | 320 nM | – | 240 | 158
N#Cc1cccc(-c2ccn(CCNC(=O)N3CCCCC3)n2)c1 | 350 nM | 400 nM | – | 236 | 126
O=C(NCCn1ccc(-c2ccccc2)n1)N1CCCCCC1 | 390 nM | 630 nM | – | 215 | 79
CC(C)NC(=O)NCCn1ccc(-c2ccccc2)n1 | 7500 nM | – | – | 11 | –
O=C(NCCn1ccc(-c2ccccc2)n1)N1CC[C@H](F)C1 | 61 nM | 250 nM | – | 1300 | 200
O=C(CCn1ccc(-c2ccccc2)n1)Nc1ccccc1 | – | – | Not Active | – | –
COc1ccccc1-c1ccn(CCNC(=O)N2CCCCC2)n1 | 2600 nM | – | – | 32 | –
c1ccc(CNCCn2ccc(-c3ccccc3)n2)cc1 | – | – | Not Active | – | –

Source: ChEMBL document CHEMBL4342478, “Discovery of Potent N-Ethylurea Pyrazole Derivatives as Dual Inhibitors of Trypanosoma brucei and Trypanosoma cruzi” (ACS Med Chem Lett, 2020)
